Assay: Toxicity liver stage against HepG2, at 10uM
Type: cell-based
Set-up: test concentration 10 uM, cell line HepG2-A16-CD81EGFP
Details: human, HepG2-A16-CD81EGFP cells; read-out: INHIBITION
Summary of the method: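 Uninfected HepG2-A16-CD81EGFP cells, 3 × 10^3 per well, 1536-well, plated on prespotted compound at 10 μM final, parasite-free screening media added to match infected plates; puromycin 10 μM positive, DMSO 0.5% negative; run in parallel with 48 h PbLuc assay at 37 °C, 5% CO2; viability by CellTiter-Glo luminescence, normalized to controls.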

Row | SMILES | cytotoxicity at 10 µM [%]
1 | Cc1ccc(-n2ncc(C(=O)N(C)C3CCN(C)CC3)c2N)cc1C | -8.56
2 | CC[C@@H](C)[C@H](NC(=O)Cn1ccc2c(Cl)cccc21)C(=O)O | 2.88
3 | CN1CCN(CC(CC(=O)Nc2ccc(Cl)cc2)C(=O)O)CC1 (stereo not given) | 2.83
4 | O=C(CC1CCCC1)Nc1ccc(-n2cc(Cl)cn2)nc1 | -56.3
5 | COc1nn(C)cc1C(=O)NCC(=O)NCc1cccnc1 | -6.32
6 | COC(C)(CNS(=O)(=O)c1cnn(C)c1)c1ccccc1F (stereo not given) | -4.8
7 | CC(C)CN1C[C@H]2CCN(C(=O)c3ccccn3)CC[C@H]2S1(=O)=O | 0.582
8 | CC(=O)N1CCC2(C1)C(=O)N(CC1CC1)c1ccccc12 (stereo not given) | 2.26
9 | CS(=O)(=O)N1CCN(CC2CC2)c2ncccc2C1 | -152
10 | O=C(c1ccno1)N1CCC2(CC1)C(=O)Nc1ccccc12 | -134
11 | CC(C)c1nnc2ccc(N3CCC(C(=O)NC4CC4)CC3)nn12 | -5.01
12 | CCOc1ccc(C2SCC(=O)Nc3c2c(=O)[nH]n3C(CC)CC)cc1 (stereo not given) | 6.5
13 | CC(=O)N1CCC(Oc2ccc(Cl)cn2)CC1 | -19.5
14 | CCCNC(=O)c1sc(Nc2ccc(Cl)cn2)nc1C | -15.2
15 | Cc1ccc2c(ccn2CCC(=O)N2CCC(C(N)=O)CC2)c1 | -12.6
16 | CS(=O)(=O)NC[C@]12COC[C@H]1CN(C(=O)c1ccoc1)C2 | 4.34
17 | NCc1n[nH]c(-c2ccc(F)cc2)n1 | 0.186
18 | Cc1cc(N2CCN(C3CCOCC3)CC(C(=O)N(C)C)C2)ncn1 (stereo not given) | 3.74
19 | Cc1nnc(C2CCN(c3ccc(F)cc3)CC2)o1 | 0.207
20 | CN(C)C(=O)c1cccc(C2CCN(c3ncccn3)CC2)n1 | 1.24
21 | O=C(c1ccc(=O)[nH]n1)N1CCCC(O)(CN2CCC(F)(F)CC2)CC1 (stereo not given) | -8.71
22 | COCCNc1ccc(CC2CCCN(Cc3c[nH]cn3)C2)nn1 (stereo not given) | -2.7
23 | CS(=O)(=O)N[C@@H]1CN(C(=O)c2cc3ccccc3s2)C[C@H]1O | -0.378
24 | Cc1cc(-c2cnc(NC3CCCC3)nc2-c2ccco2)on1 | -7.56
25 | O=C(c1ccc(Cl)cc1)N1CCC2(C1)C(=O)Nc1ccccc12 (stereo not given) | 1.91
26 | CC(=O)N(C)Cc1ccccc1NC(=O)c1ccccc1C | 1.18
27 | O=C(CN(Cc1cccs1)C1CCS(=O)(=O)C1)NCCc1cccs1 (stereo not given) | -11.5
28 | NC(=O)C(NC(=O)CCc1ccc(Cl)s1)c1ccccc1 (stereo not given) | 1.28

Row | SMILES | cytotoxicity at 10 µM [%]
29 | Cc1noc(C(C)N2CCN(CCn3ccccc3=O)CC2)n1 (stereo not given) | 5.31
30 | CN(CCc1ccccn1)C(=O)Nc1cccnc1-n1cccn1 | 3.25
31 | O=C(NCCNc1ncccn1)NCCc1c(F)cccc1F | 7.49
32 | Cc1oc(CNC(=O)Cc2ccccc2Cl)cc1C(=O)O | 0.723
33 | N#Cc1ccc(C(=O)N(Cc2ccncc2)C2CC2)cc1 | -8.53
34 | CN(C1CCN(c2ccccn2)CC1)S(=O)(=O)c1cccc(F)c1 | 10.8
35 | CC(C)(C)OC(=O)NCC1CCCCN1Cc1ccncc1 (stereo not given) | 9.04
36 | COc1cccc(CN(C)Cc2cc(C#N)ccc2F)c1OC | -5
37 | CCCS(=O)(=O)N1CCC(NC(=O)c2ccc(C)s2)CC1 | -11.4
38 | Cn1c(C(=O)N2CCC(C3OCCO3)CC2)c(Cl)c2ccccc21 | 13.7
39 | CCCC(=O)N1CCC(C(=O)NCCN2CCC(C)CC2)CC1 | -2.6
40 | COCC(C)NC(=O)NCCCc1cc(N)n(-c2ccccc2)n1 (stereo not given) | -12.2
41 | Cc1cc(CN2CCN(C(=O)C(C(C)C)n3cncn3)CC2)on1 (stereo not given) | 2.35
42 | Cc1cc(C(=O)N2CCC(Nc3cccnc3)CC2)c(C)s1 | -141
43 | COCCn1ccc(NC(=O)Nc2cccc(C#N)c2)n1 | 4
44 | Cc1cc(NC(=O)CNC(C)(C)c2ccc3c(c2)OCCO3)no1 | -7.1
45 | CN(C)C(CNC(=O)NCc1ccco1)c1cccs1 (stereo not given) | -3.29
46 | OCc1ccc(CNc2ccccc2CN2CCC(O)CC2)o1 | 1.85
47 | Cc1cc(-n2cncn2)ccc1C(=O)N(CC(F)(F)F)C(C)C | -3.72
48 | O=C(c1cnns1)N1CCN(c2ccc(F)cc2Cl)CC1 | -145
49 | Cc1noc(C2CCN(C(C)c3nc(C(C)(C)C)no3)CC2)n1 (stereo not given) | 4.13
50 | CC1CCN(C(=O)C(C)N2CCc3[nH]nc(C(F)(F)F)c3C2)CC1 (stereo not given) | 2.54
51 | CC(=O)NCC1CCN(c2ccnc3ccc(Br)cc23)CC1 | 14.2
52 | CC(C)(C)SCC(=O)NC(C)(C(N)=O)c1cccc(Cl)c1 (stereo not given) | 1.61
53 | Cn1cc(C2CCCN2C(=O)Cn2c(=O)oc3ccccc32)cn1 (stereo not given) | 1.84
54 | CN(Cc1nnn(CC2CCC2)n1)C(=O)c1ccccc1 | -6.06
55 | NC(=O)CC1CCCCN1C(=O)Cc1cccc(Br)c1 (stereo not given) | 1.77
